These results are taken from ChEMBL document CHEMBL4152279, “Synthesis, cytotoxic evaluation and target identification of thieno[2,3-d]pyrimidine derivatives with a dithiocarbamate side chain at C2 position” (Eur J Med Chem, 2018).

The IC50 is the point on the concentration scale where inhibition reaches its midpoint. A high value points to weaker potency.

The test system of assay [1] is A549. Nature of the assay: Cytotoxicity against human A549 cells at 30 uM by MTS assay relative to control. The format is functional. The essentials:
(§1)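 MTS read-out (CellTiter 96 AQueous One) of proliferation in A549 or HCT-116 cells grown in DMEM with 10% FBS at 37 °C, 5% CO2. Taxol-resistant A549 cells were exposed for 72 h. Compounds were screened at 30 μM versus vehicle, with ≥50% inhibition counted active. Actives were then tested over a concentration range for IC50. Triplicate wells, three independent experiments, mean ± SD.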
In general terms: Tetrazolium dyes change colour on reduction, which living cells bring about.

Assay [2] concerns HCT-116. Nature of the assay: Cytotoxicity against human HCT116 cells at 30 uM by MTS assay relative to control. The format is functional. The essentials:
as §1

Assay [3] concerns HeLa. Nature of the assay: Cytotoxicity against human HeLa cells at 30 uM by MTS assay. The format is functional, cell-based.
Assay [4] concerns MCF7. Nature of the assay: Cytotoxicity against human MCF7 cells at 30 uM by MTS assay. The format is functional, cell-based.
Assay [5] relates to MDA-MB-231. Nature of the assay: Cytotoxicity against human MDA-MB-231 cells at 30 uM by MTS assay. The format is functional, cell-based.
The subject of assay [6] is HT-29. Nature of the assay: Cytotoxicity against human HT-29 cells at 30 uM by MTS assay. The format is functional, cell-based.
Assay [7] relates to A549. Nature of the assay: Cytotoxicity against human A549 cells by MTS assay. The format is functional, cell-based. Put shortly: as §1
Assay [8] deals with HCT-116. Nature of the assay: Cytotoxicity against human HCT116 cells by MTS assay. The format is functional, cell-based. Put shortly: as §1

Calls of active or inactive are those of the source. No cut-off for these calls is given here. Some results are limits rather than exact numbers.

Consider `COc1cccc(CSC(=S)NCc2nc3sc(C)cc3c(=O)[nH]2)c1`, for which the outcome in assay [1], in assay [2], in assay [3], in assay [4], in assay [5] and in assay [6] was inactive.

On to `COc1ccc(CNC(=S)SCc2nc3sc(C)cc3c(=O)[nH]2)c(OC)c1`, for which the Activity result in assay [1] and in assay [2] was “>=50%” each time. In addition, the outcome in assay [3], in assay [4], in assay [5] and in assay [6] was inactive. The IC50 in assay [7] and in assay [8] was more than 30 µM in each case.

For `Cc1cc2c(=O)[nH]c(CSC(=S)NCc3ccc(Cl)cc3)nc2s1`, the Activity entry in assay [1] and in assay [2] was “>=50%” each time. Moreover, the result in assay [3], in assay [4], in assay [5] and in assay [6] was inactive. For the same compound, the half-maximal inhibitory concentration (IC50) was 11.3 µM in assay [7] and 25.1 µM in assay [8].

For `Cc1cc2c(=O)[nH]c(CSC(=S)NCc3ccc(F)cc3)nc2s1`, the Activity result in assay [1] and in assay [2] was “>=50%” each time. In addition, the outcome in assay [3], in assay [4], in assay [5] and in assay [6] was inactive. For the same compound, the values for the IC50 in assay [7] and in assay [8] were 18.9 µM and 28.7 µM, respectively.

For the compound `Cc1cc2c(=O)[nH]c(CSC(=S)NCc3cccnc3)nc2s1`, the Activity result in assay [1] and in assay [2] was “>=50%” throughout. Also, the outcome in assay [3], in assay [4], in assay [5] and in assay [6] was inactive. In addition, the IC50 in assay [7] stood at 5.79 µM; in assay [8], 9.3 µM.

As for `Cc1cc2c(=O)[nH]c(CNC(=S)SCc3ccc([N+](=O)[O-])cc3)nc2s1`, the result in assay [1], in assay [2], in assay [3], in assay [4], in assay [5] and in assay [6] was inactive.

Turning to `COc1ccc(CSC(=S)NCc2nc3sc(C)cc3c(=O)[nH]2)cc1`, the result in assay [1], in assay [2], in assay [3], in assay [4], in assay [5] and in assay [6] was inactive.

Turning to `COc1cc(CNC(=S)SCc2nc3sc(C)cc3c(=O)[nH]2)cc(OC)c1OC`, the Activity entry in assay [1] and in assay [2] was “>=50%” each time. In addition, the result in assay [3], in assay [4], in assay [5] and in assay [6] was inactive. Besides, the IC50 in assay [7] was 7.89 µM; in assay [8] it was 14.9 µM.

As to `Cc1cc2c(=O)[nH]c(CSC(=S)NCc3ccc([N+](=O)[O-])cc3)nc2s1`, the Activity result in assay [1] and in assay [2] was “>=50%” each time. The result in assay [3], in assay [4], in assay [5] and in assay [6] was inactive. The IC50 in assay [7] is 12.3 µM; in assay [8] it was 20.2 µM.

Take `COc1ccccc1CNC(=S)SCc1nc2sc(C)cc2c(=O)[nH]1`: the Activity entry in assay [1] and in assay [2] was “>=50%” each time. The result in assay [3], in assay [4], in assay [5] and in assay [6] was inactive. In addition, the half-inhibitory concentration (IC50) is 7.01 µM in assay [7] and 18.1 µM in assay [8].

Consider `Cc1cc2c(=O)[nH]c(CNC(=S)SCc3ccc(Br)cc3)nc2s1`, for which the result in assay [1], in assay [2], in assay [3], in assay [4], in assay [5] and in assay [6] was inactive.

Regarding `Cc1cc2c(=O)[nH]c(CSC(=S)NCc3ccccc3F)nc2s1`, the Activity result in assay [1] and in assay [2] was “>=50%” each time. Besides, the outcome in assay [3], in assay [4], in assay [5] and in assay [6] was inactive. Also, the values for the IC50 in assay [7] and in assay [8] were more than 30 µM and 29.7 µM, respectively.

For `Cc1cc2c(=O)[nH]c(CNC(=S)SCc3ccc(Cl)cc3)nc2s1`, the result in assay [1], in assay [2], in assay [3], in assay [4], in assay [5] and in assay [6] was inactive.

For `Cc1cc2c(=O)[nH]c(CSC(=S)NCc3ccccc3)nc2s1`, the Activity result in assay [1] and in assay [2] was “>=50%” each time. For the same compound, the outcome in assay [3], in assay [4], in assay [5] and in assay [6] was inactive. The IC50 in assay [7] was 29.5 µM; in assay [8], more than 30 µM.

As to `CCOC(=O)c1ccc(CSC(=S)NCc2nc3sc(C)cc3c(=O)[nH]2)cc1`, the outcome in assay [1], in assay [2], in assay [3], in assay [4], in assay [5] and in assay [6] was inactive.

`Cc1cc2c(=O)[nH]c(CSC(=S)NCc3ccc4c(c3)OCO4)nc2s1`: the Activity entry in assay [1] and in assay [2] was “>=50%” throughout. Further, the outcome in assay [3], in assay [4], in assay [5] and in assay [6] was inactive. Moreover, the IC50 in assay [7] was determined as 14 µM; in assay [8] it was 24.6 µM.

Consider `COc1ccccc1CSC(=S)NCc1nc2sc(C)cc2c(=O)[nH]1`, for which the outcome in assay [1], in assay [2], in assay [3], in assay [4], in assay [5] and in assay [6] was inactive.

On to `Cc1ccc(CSC(=S)NCc2nc3sc(C)cc3c(=O)[nH]2)cc1`, for which the result in assay [1], in assay [2], in assay [3], in assay [4], in assay [5] and in assay [6] was inactive.

Turning to `Cc1cc2c(=O)[nH]c(CNC(=S)SCc3ccc(F)cc3)nc2s1`, the outcome in assay [1], in assay [2], in assay [3], in assay [4], in assay [5] and in assay [6] was inactive.

For `Cc1cc2c(=O)[nH]c(CSC(=S)NCc3ccc(F)cc3F)nc2s1`, the Activity entry in assay [1] and in assay [2] was “>=50%” in each case. The outcome in assay [3], in assay [4], in assay [5] and in assay [6] was inactive. The values for the IC50 in assay [7] and in assay [8] were 16.2 µM and more than 30 µM, respectively.

As for `Cc1cc2c(=O)[nH]c(CSC(=S)NCc3ccc(Cl)cc3Cl)nc2s1`, the Activity entry in assay [1] and in assay [2] was “>=50%” in each case. Moreover, the result in assay [3], in assay [4], in assay [5] and in assay [6] was inactive. The IC50 in assay [7] was 29.5 µM; in assay [8], more than 30 µM.

On to `Cc1cc2c(=O)[nH]c(CSC(=S)NCc3ccncc3)nc2s1`, for which the Activity result in assay [1] and in assay [2] was “>=50%” in each case. Also, the outcome in assay [3], in assay [4], in assay [5] and in assay [6] was inactive. Further, the half-inhibitory concentration (IC50) in assay [7] came to 7.43 µM; in assay [8], 14.1 µM.

With `Cc1cc2c(=O)[nH]c(CNC(=S)SCc3ccc(C#N)cc3)nc2s1`, the outcome in assay [1], in assay [2], in assay [3], in assay [4], in assay [5] and in assay [6] was inactive.

Consider `Cc1cc2c(=O)[nH]c(CNC(=S)SCc3ccccc3)nc2s1`, for which the result in assay [1], in assay [2], in assay [3], in assay [4], in assay [5] and in assay [6] was inactive.

Regarding `Cc1cc2c(=O)[nH]c(CNC(=S)SCc3ccc(F)cc3F)nc2s1`, the outcome in assay [1], in assay [2], in assay [3], in assay [4], in assay [5] and in assay [6] was inactive.
